ROMK primary = ROMK potassium channel modulators, primary screen, cell-based, thallium flux, MLSMR library; Tet-inducible ROMK, thallium flux fluorescence; actives lie on both sides; B-score at 10 µM; 2% of 130,000 active; AID 1918, 2009;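 active means signal ratio slope over the read window, or its plate-corrected B-score, at least 3 SD from the plate mean, either direction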;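 further: B-score of the F/F0 ratio slope over 7 to 12 s after thallium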
Cl transport mod = KCC2 cotransporter modulators, thallium flux, primary screen, cell-based, HEK293 KCC2, FluoZin-2 fluorescence, MLSMR; KCC2 cells, thallium flux FluoZin-2 fluorescence; B-score of Tl+ flux slope (higher = more flux/activation; lower = inhibition) at 10 µM; 2.2% of 190,000 active;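 active means thallium flux slope and its plate-corrected score both differing from the plate sample mean at a set confidence after two filtering rounds, in either direction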;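 further: slope of fluorescence scaled to starting intensity during 10 to 20 s after thallium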
PKD1 kinase inh = inhibitors of human PKD1 kinase, biochemical, fluorescence polarization. inhibition, % (concentration not given with the values). PKD1 kinase fluorescence polarization assay. Serine/threonine-protein kinase D1 (Homo sapiens), Q15139. 0.056% of 200,000 active. AID 797, 2007; in the data active means inhibition above about 50%
Target sequence (Q15139 whole entry, looked up): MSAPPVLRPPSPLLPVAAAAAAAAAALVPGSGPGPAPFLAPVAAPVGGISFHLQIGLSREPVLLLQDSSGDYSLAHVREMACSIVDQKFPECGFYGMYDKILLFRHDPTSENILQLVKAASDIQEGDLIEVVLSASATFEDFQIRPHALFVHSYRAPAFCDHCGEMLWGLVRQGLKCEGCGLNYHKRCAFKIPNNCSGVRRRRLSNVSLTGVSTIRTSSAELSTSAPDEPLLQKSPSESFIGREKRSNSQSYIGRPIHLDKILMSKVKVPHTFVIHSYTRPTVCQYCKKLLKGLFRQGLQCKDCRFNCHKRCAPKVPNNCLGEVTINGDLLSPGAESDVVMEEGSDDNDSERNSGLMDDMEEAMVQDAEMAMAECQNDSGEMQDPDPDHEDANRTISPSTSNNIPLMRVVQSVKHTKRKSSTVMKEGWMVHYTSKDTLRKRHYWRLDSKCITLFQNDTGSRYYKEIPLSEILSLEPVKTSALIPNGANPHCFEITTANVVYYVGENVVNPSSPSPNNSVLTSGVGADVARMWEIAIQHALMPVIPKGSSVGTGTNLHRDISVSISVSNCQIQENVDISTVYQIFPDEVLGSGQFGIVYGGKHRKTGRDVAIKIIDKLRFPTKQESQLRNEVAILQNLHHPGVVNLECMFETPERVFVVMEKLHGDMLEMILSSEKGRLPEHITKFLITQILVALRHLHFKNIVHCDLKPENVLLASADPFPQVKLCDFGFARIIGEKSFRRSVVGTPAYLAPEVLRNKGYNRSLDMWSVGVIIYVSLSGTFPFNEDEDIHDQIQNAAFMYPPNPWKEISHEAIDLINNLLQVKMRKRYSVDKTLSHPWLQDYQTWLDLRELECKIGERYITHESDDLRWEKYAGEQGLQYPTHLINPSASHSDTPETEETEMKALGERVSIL
Redox H2O2 prof = compounds producing H2O2 with reducing agent – biochemical, NIH compound library profiling, artefact control for MLSCN library redox annotation, primary screen; DTT-dependent redox cycling H2O2, phenol red/HRP absorbance; 100% = 100 µM peroxide control, 0% = buffer; activation, % at 10 µM; 0.03% of 200,000 active; AID 878, 2007;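 active means activation of at least 50% relative to the plate's high and low controls in the primary single-dose screen; inactive means activation below 50%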;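 further: compound incubated with DTT at 0.8 mM final as the reducing agent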
p97 inhibitor = inhibitors of human p97 ATPase, primary screen, biochemical; 0.42% of 220,000 active; inhibition, % at 8 µM; recombinant p97 ATPase, Kinase-Glo ATP luminescence, 3 h; Transitional endoplasmic reticulum ATPase (Homo sapiens), P55072; in the data active means inhibition above about 15%;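 further: 0% = DMSO vehicle and 100% = wells lacking enzyme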
Mdm2 ligase inh = MDM2-luciferase reporter signal enhancers, primary screen, MDM2 E3 ligase inhibitor project, cell-based, luminescence, 1536-well; E3 ubiquitin-protein ligase Mdm2 (Homo sapiens), Q00987; cell-based MDM2 ubiquitination luciferase reporter, 2 h; 0 = plate control, 100 = twice control, blank-subtracted; signal enhancement, % at 5 µM; 0.11% of 210,000 active;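 active means signal enhancement of 30% or more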;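 further: luminescence tracks abundance of the self-degrading MDM2-luciferase fusion protein; higher signal means inhibition of MDM2 E3 ligase activity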
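Material: Stable MDM2–luciferase fusion reporter cells | Amount: 2000 cells seeded into each well | Dosing: One concentration, 5 µM, with 0.2% DMSO | Incubation: 4 h cell settling then 2 h compound exposure, 37 °C | Measured by: Luciferase luminescence | Read-out basis: % enhancement relative to plate controls after blank subtraction | Benchmarks: Control and blank well means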
KCC2 sec1 = KCC2 modulators in sodium-free buffer, confirmation, cell-based, HEK293 KCC2, thallium flux, secondary assay; shares compounds with Cl transport mod; FluoZin2 fluorescence; stronger effect = higher value; normalised thallium flux (F/F0 slope) at 10 µM; 15% of 3,700 active; AID 1713, 2009;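 active means thallium flux slope above the same plate's solvent-only control mean plus 3 SD; inconclusive means the two replicate wells disagree; inactive means no significant difference from solvent-only control wells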
KCC2 bumet counter = thallium flux persisting under bumetanide in KCC2 cells, confirmation, counter-screen for KCC2 modulator project, cell-based, HEK293 KCC2, FluoZin2, secondary assay 3. shares compounds with Cl transport mod. HEK293-KCC2 + bumetanide/ouabain; stronger effect = higher value. normalized thallium flux at 10 µM. AID 1714, 2009. 49% of 3,700 active;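 active means thallium entry rate above the same plate's blocked-transporter control wells by more than 3 SD; inconclusive means the two repeat wells disagree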;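 further: raw slope of fluorescence over initial fluorescence between 10 and 20 s after thallium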
KCC2 secondary2 = KCC2 modulators without ouabain present, confirmation, cell-based, HEK293 KCC2, thallium flux, FluoZin2, secondary assay 2. thallium flux FluoZin2 fluorescence; actives lie on both sides; F/F0 rise rate, 10–20 s post-thallium. shares compounds with Cl transport mod. AID 1715, 2009. 23% of 3,700 active. normalized thallium flux at 10 µM;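 active means thallium flux slope more than 3 SD above or below the plate's solvent-only control mean, mostly below; inconclusive means the two repeat wells disagreed; inactive means no significant shift from solvent-only controls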;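 further: raw slope with 0.1% DMSO as baseline and bumetanide as block control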
HEK counter1 = thallium flux modulation in parental HEK cells, confirmation, counter-screen for KCC2 modulator project, cell-based, counterscreen 1. AID 1716, 2009. thallium flux rate (normalised fluorescence) at 10 µM. HEK293 parental cells, thallium flux FluoZin2, ouabain; baseline-ratio fluorescence slope, 10–20 s after thallium. shares compounds with Cl transport mod. 46% of 3,700 active;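 active means thallium flux rate significantly above the same plate's solvent-only control wells, beyond their mean plus 3 SD; inconclusive means the two replicate wells gave conflicting results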
KCC2 retest ouab = KCC2 inhibitors and activators, ouabain retest, confirmation, HEK-KCC2 cells; shares compounds with Cl transport mod; HEK293-KCC2, thallium flux FluoZin2 fluorescence; bidirectional: low = inhibitor, high = activator; raw Tl+ flux slope (below DMSO = inhibition, above = activation) at 10 µM; 48% of 3,700 active; AID 1717, 2009;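 active means thallium flux slope beyond 3 SD from same-plate DMSO control mean in most replicates, usually higher, sometimes lower; inconclusive means repeat tests gave conflicting results; inactive means no significant difference from controls in most replicates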;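 further: slope of initial-normalized fluorescence between seconds 10 and 20 after thallium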
HEK293 Tl flux2 = native HEK Tl+ uptake effects, second counter-screen – HEK cells, counterscreen 2, counter-screen for KCC2 modulator project, confirmation | HEK293 parental, thallium flux FluoZin-2 fluorescence slope | shares compounds with Cl transport mod | 33% of 3,700 active | thallium flux slope at 10 µM;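 active means thallium flux slope above the same plate's solvent-control mean plus 3 SD in both duplicate wells; inconclusive means duplicate wells that disagreed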;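 further: run without ouabain in cells lacking the KCC2 cotransporter; slope of fluorescence scaled to its starting value between 10 and 20 s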
* hit, by the source's call; ? = inconclusive; · = not tested or not shown. Only some compounds are listed: those with a hit (about 3.4% of all), similar ones and a draw of the others.

SMILES	ROMK primary	Cl transport mod	PKD1 kinase inh	Redox H2O2 prof	p97 inhibitor	Mdm2 ligase inh	KCC2 sec1	KCC2 bumet counter	KCC2 secondary2	HEK counter1	KCC2 retest ouab	HEK293 Tl flux2
CC12CC3(C)CC(C)(C1)CC(C(=O)NC(=S)N1CCCC1)(C2)C3	0.159	7.86*	-8.3	-0.5	0.7	-1.2	0.00679	0.00949*	0.0271	0.0102*	?	?
CC(C)OC(=O)CSc1ncnc2c1cnn2Cc1ccccc1	·	-3.55*	-16.0	1.6	5.4	0.9	0.00957	0.00717	0.0318	0.0074	0.019	0.011
COC(=O)c1c(NC(=O)c2ccc(Br)o2)sc(C)c1C	·	1.88	-17.3	-0.1	5.1	-14.6	·	·	·	·	·	·
COc1ccc(CCNc2ncnc3c2[nH]c2cc(OC)c(OC)cc23)cc1OC	·	-0.031	·	·	5.5	·	·	·	·	·	·	·
COc1cc(C=C(c2nc3ccccc3s2)c2nc3ccccc3s2)cc(OC)c1O	-0.128	-0.409	-0.9	0.1	1.9	·	·	·	·	·	·	·
CN1c2ccccc2Oc2nnc(N3CCN(Cc4ccccc4)CC3)cc21	-0.0315	-4*	5.5	0.7	-4.5	-9.4	0.0053	?	0.0212*	0.00651	?	0.0109
O=C(NCCc1ccccc1)c1nc2c(nnn2Cc2ccccc2Cl)c(=O)[nH]1	·	-1.43	-2.7	0.1	-3.5	-0.3	·	·	·	·	·	·
S=c1[nH]nc(-c2ccccc2)n1/N=C/c1ccc(-c2ccccc2Cl)o1	1.3	6.79*	-6.6	-0.2	0.8	-3.3	0.008	0.0135*	?	0.0196*	0.0269*	0.0182*
CC(C)c1ccc(S(=O)(=O)/N=C2/C=CC(=O)c3ccccc32)cc1	1.65	1.12	3.6	-1.2	7.6	·	·	·	·	·	·	·
Nc1c(-c2ccccc2)nc(Cl)nc1-c1ccccc1	-0.983	0.0465	-5.2	-7.0	0.4	-21.7	·	·	·	·	·	·
Cc1ccc(C(=O)NNC(=O)Cc2csc(-c3csc(C)n3)n2)cc1	·	0.225	·	·	8.6	-11.1	·	·	·	·	·	·
CC1Cc2ccccc2N1C(=O)CSc1nnc(CNc2ccccc2)o1 (centres undefined)	·	·	-0.7	1.3	-6.2	8.6	0.00686	0.00464	0.0226*	0.00768	0.013*	0.0101
O=C(CN1CCN(c2ncccn2)CC1)N1CCCc2c1c(=O)oc1ccc(O)cc21	1.17	0.272	12.1	1.0	5.5	-23.9	·	·	·	·	·	·
O=C(OCCCc1ccncc1)c1ccc(S(=O)(=O)N2CCOCC2)cc1	-1.86	·	-10.7	0.1	3.1	-14.6	0.00954	0.0183*	0.0335	0.0109*	0.0222	0.0114*
Cc1cccc(Nc2nnc(SCC(=O)NC3CCCc4ccccc43)s2)c1 (centres undefined)	-0.296	-0.265	-2.1	-0.4	-11.6	·	·	·	·	·	·	·
COc1ccc2c(CCNC(=O)c3ccc([N+](=O)[O-])cc3)c[nH]c2c1	-0.637	-0.00183	11.2	-0.2	-1.9	-15.7	·	·	·	·	·	·
Cc1ccc2[nH]c3c(N4CCN(Cc5ccccc5)CC4)ncnc3c2c1	-0.652	·	-7.6	-0.8	-2.9	-23.7	0.00641	0.00498	0.0223*	0.00756	?	0.0112
CC(=O)Nc1ccc(Nc2cc(C)nc3c(-c4ccccc4)cnn23)cc1	·	-3.92*	-2.4	0.5	-0.5	-6.1	0.00781	0.00917*	0.032	0.00735	0.0203	0.0106
COc1cccc2sc(Nc3nnc(-c4ccccc4Cl)o3)nc12	·	79.6*	-10.2	-2.2	3.0	-3.5	0.0439*	0.129*	0.0994*	?	0.103*	0.113*
CCOC(=O)C1CCCN(C/C(O)=C(\C#N)c2nc(-c3ccc(Cl)cc3)cs2)C1 (centres undefined)	·	-3.47*	2.0	2.3	2.0	6.2	0.00837	0.00473	0.0244*	0.00733	0.0178*	0.0103
Cc1ccc(-c2ccc(SCC(=O)N3CCCc4ccccc43)nn2)cc1	·	-2.26	8.6	0.5	-3.4	-12.2	·	·	·	·	·	·
O=C(O)C1[C@H]2C(=O)N(C3CCCC3)C[C@]23C=C[C@H]1O3 (some centres undefined)	0.122	·	-0.7	0.3	5.4	4.7	·	·	·	·	·	·
Cn1cnnc1Sc1ccc(/C=C(\CCC(=O)O)c2nc3ccccc3s2)cc1[N+](=O)[O-]	-0.946	-6.78*	-2.7	-0.8	-0.4	-7.7	0.00574	0.00475	0.0246*	0.00593*	0.0137*	0.00966
CCCCCCCC(=O)NNC(=O)c1c(O)c2ccccc2n(CC)c1=O	0.143	10.7*	-5.7	-0.8	-2.0	-26.4	0.00524	0.016*	0.0327	0.0174*	?	0.0185*
NC(=O)c1sc(-c2ccsc2)cc1NS(=O)(=O)c1ccc(C(F)(F)F)cc1	0.205	-5.39*	·	·	2.8	-1.5	0.00739	0.00605	0.0296	0.00694	0.0118*	0.0107
CCOC(=O)c1cc2c(ccn2-c2ccc(F)cc2)n1CC(=O)NC(C)(C)C	0.0161	-5.55*	-1.3	-1.1	-4.1	9.1	0.00652	0.00495	0.0241*	0.00774	0.0171*	0.0118
CN(C)c1ccc(/C=C/c2ccc3c4ccccc4ccc3[n+]2-c2ccccc2)cc1	-1.3	-3.18*	1.4	-1.0	-14.1	-20.5	0.00497	0.00409	0.0239*	?	0.014*	0.0105
O=C1C2CC=CCC2C(=O)N1c1ccc(Cc2ccncc2)cc1 (centres undefined)	-0.725	-0.769	-10.1	0.4	-2.5	-3.4	·	·	·	·	·	·

Assay outcomes as filed in PubChem.
